Results: ChEMBL document CHEMBL4715736, “Identification of anticancer agents based on the thieno[2,3-b]pyridine and 1H-pyrazole molecular scaffolds” (2016)

How the values were obtained:
Type in all cases: functional
CCRF-CEM [1] = assay: Growth inhibition of human CCRF-CEM cells assessed as cell growth at 0.01 uM incubated for 48 hrs by sulforhodamine B assay relative to control; settings: read-out: Activity
Outline: (§1)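 NCI Developmental Therapeutics Program NCI60 panel. Compounds that were active in the 10 µM one-dose screen went on to dose–response testing. Growth at each concentration is expressed relative to untreated control (100%). GI50 (concentration giving 50% of maximal inhibition of proliferation) and TGI (concentration giving total growth inhibition) were derived from the curves.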

HCC 2998 = assay: Growth inhibition of human HCC 2998 cells assessed as cell growth at 0.01 uM incubated for 48 hrs by sulforhodamine B assay relative to control; settings: read-out: Activity; outline: as §1
NCI-H226 = assay: Growth inhibition of human NCI-H226 cells assessed as cell growth at 0.1 uM incubated for 48 hrs by sulforhodamine B assay relative to control; settings: read-out: Activity
Malme-3M = assay: Growth inhibition of human Malme-3M cells assessed as cell growth at 0.01 uM incubated for 48 hrs by sulforhodamine B assay relative to control; settings: read-out: Activity
DU-145 = assay: Growth inhibition of human DU-145 cells incubated for 48 hrs by sulforhodamine B assay; outline: as §1
LOX IMVI = assay: Growth inhibition of human LOX IMVI cells assessed as cell growth at 1 uM incubated for 48 hrs by sulforhodamine B assay relative to control; settings: read-out: Activity
SF-295 = assay: Growth inhibition of human SF-295 cells assessed as cell growth at 1 uM incubated for 48 hrs by sulforhodamine B assay relative to control; settings: read-out: Activity
HOP-62 = assay: Growth inhibition of human HOP-62 cells incubated for 48 hrs by sulforhodamine B assay
Outline: (§2)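 NCI60 panel at the NCI Developmental Therapeutics Program. Only compounds active in the 10 µM screen went to dose-response testing. GI50, the concentration giving 50% of maximal inhibition of proliferation, and TGI, the concentration giving total growth inhibition, were derived from the dose-response curves.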

COLO 205 = assay: Growth inhibition of human COLO 205 cells assessed as cell growth at 1 uM incubated for 48 hrs by sulforhodamine B assay relative to control; settings: read-out: Activity; outline: as §1
SNB-75 = assay: Growth inhibition of human SNB-75 cells assessed as cell growth at 0.01 uM incubated for 48 hrs by sulforhodamine B assay relative to control; settings: read-out: Activity
HT-29 [2] = assay: Growth inhibition of human HT-29 cells assessed as cell growth at 0.01 uM incubated for 48 hrs by sulforhodamine B assay relative to control; settings: read-out: Activity
U-251 = assay: Growth inhibition of human U-251 cells assessed as cell growth at 1 uM incubated for 48 hrs by sulforhodamine B assay relative to control; settings: read-out: Activity
SK-OV-3 = assay: Growth inhibition of human SK-OV-3 cells assessed as cell growth at 0.1 uM incubated for 48 hrs by sulforhodamine B assay relative to control; settings: read-out: Activity
SK-MEL-28 = assay: Growth inhibition of human SK-MEL-28 cells assessed as cell growth at 0.1 uM incubated for 48 hrs by sulforhodamine B assay relative to control; settings: read-out: Activity
NCI-H522 [3] = assay: Growth inhibition of human NCI-H522 cells assessed as cell growth at 0.01 uM incubated for 48 hrs by sulforhodamine B assay relative to control; settings: read-out: Activity
M14 = assay: Growth inhibition of human M14 cells assessed as cell growth at 0.01 uM incubated for 48 hrs by sulforhodamine B assay relative to control; settings: read-out: Activity
SN12C = assay: Growth inhibition of human SN12C cells assessed as cell growth at 0.01 uM incubated for 48 hrs by sulforhodamine B assay relative to control; settings: read-out: Activity
UO-31 [4] = assay: Growth inhibition of human UO-31 cells assessed as cell growth at 0.1 uM incubated for 48 hrs by sulforhodamine B assay relative to control; settings: read-out: Activity
SR = assay: Growth inhibition of human SR cells assessed as cell growth at 1 uM incubated for 48 hrs by sulforhodamine B assay relative to control; settings: read-out: Activity
K562 [5] = assay: Growth inhibition of human K562 cells assessed as cell growth at 0.01 uM incubated for 48 hrs by sulforhodamine B assay relative to control; settings: read-out: Activity
RPMI-8226 = assay: Growth inhibition of human RPMI-8226 cells assessed as cell growth at 1 uM incubated for 48 hrs by sulforhodamine B assay relative to control; settings: read-out: Activity
OVCAR-5 = assay: Growth inhibition of human OVCAR-5 cells incubated for 48 hrs by sulforhodamine B assay
Outline: (§3)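 NCI DTP 60-line human tumour panel. Dose-response curves were run only for ligands active in the initial 10 µM screen. GI50 (concentration giving 50% of maximal inhibition of proliferation) and TGI (concentration giving total growth inhibition) were derived from these curves.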

OVCAR-4 = assay: Growth inhibition of human OVCAR-4 cells assessed as cell growth at 0.1 uM incubated for 48 hrs by sulforhodamine B assay relative to control; settings: read-out: Activity
A549 = assay: Growth inhibition of human A549/ATCC cells assessed as cell growth at 1 uM incubated for 48 hrs by sulforhodamine B assay relative to control; settings: read-out: Activity; outline: as §1
NCI-H322M = assay: Growth inhibition of human NCI-H322M cells incubated for 48 hrs by sulforhodamine B assay; outline: as §2
SF-539 = assay: Growth inhibition of human SF-539 cells incubated for 48 hrs by sulforhodamine B assay; outline: as §3
UO-31 [6] = assay: Growth inhibition of human UO-31 cells incubated for 48 hrs by sulforhodamine B assay; outline: as §3
K562 [7] = assay: Growth inhibition of human K562 cells assessed as cell growth at 1 uM incubated for 48 hrs by sulforhodamine B assay relative to control; settings: read-out: Activity
NCI-H522 [8] = assay: Growth inhibition of human NCI-H522 cells assessed as cell growth at 0.1 uM incubated for 48 hrs by sulforhodamine B assay relative to control; settings: read-out: Activity
SF-268 = assay: Growth inhibition of human SF-268 cells incubated for 48 hrs by sulforhodamine B assay; outline: as §3
CCRF-CEM [9] = assay: Growth inhibition of human CCRF-CEM cells assessed as cell growth at 100 uM incubated for 48 hrs by sulforhodamine B assay relative to control; settings: read-out: Activity; outline: as §1
HT-29 [10] = assay: Growth inhibition of human HT-29 cells assessed as cell growth at 1 uM incubated for 48 hrs by sulforhodamine B assay relative to control; settings: read-out: Activity
RXF 393 = assay: Growth inhibition of human RXF 393 cells assessed as cell growth at 100 uM incubated for 48 hrs by sulforhodamine B assay relative to control; settings: read-out: Activity
[11] = read-out: LC50 (the source's name)

Q: For `CCc1ccccc1NC(=O)c1sc2nc3c(cc2c1N)C(=O)CCC3`, which growth at 0.01 µM (CCRF-CEM [1]) is on record?
A: 96%

Q: What about the growth at 0.01 µM (HCC 2998) of the same compound?
A: 100%

Q: And the growth at 0.1 µM (NCI-H226)?
A: 86%

Q: And the growth at 0.01 µM (Malme-3M)?
A: 100%

Q: And the GI50 (DU-145)?
A: 0.499 µM

Q: And the TGI (DU-145)?
A: > 100 µM

Q: What about the CC50 (DU-145; [11]) of the same compound?
A: > 100 µM

Q: And the growth at 1 µM (LOX IMVI)?
A: 39%

Q: And the growth at 1 µM (SF-295)?
A: 13%

Q: What about the GI50 (HOP-62) of the same compound?
A: 0.445 µM

Q: And the LC50 (HOP-62)?
A: > 100 µM

Q: And the TGI (HOP-62)?
A: ≥ 100 µM

Q: What about the growth at 1 µM (COLO 205) of the same compound?
A: -34%

Q: And the growth at 0.01 µM (SNB-75)?
A: 73%

Q: What about the growth at 0.01 µM (HT-29 [2]) of the same compound?
A: 95%

Q: What about the growth at 1 µM (U-251) of the same compound?
A: 33%

Q: And the growth at 0.1 µM (SK-OV-3)?
A: 103%

Q: What about the growth at 0.1 µM (SK-MEL-28) of the same compound?
A: 79%

Q: What about the growth at 0.01 µM (NCI-H522 [3]) of the same compound?
A: 106%

Q: And the growth at 0.01 µM (M14)?
A: 90%

Q: What about the growth at 0.01 µM (SN12C) of the same compound?
A: 94%

Q: And the growth at 0.1 µM (UO-31 [4])?
A: 85%

Q: What about the growth at 1 µM (SR) of the same compound?
A: 20%

Q: What about the growth at 0.01 µM (K562 [5]) of the same compound?
A: 104%

Q: And the growth at 1 µM (RPMI-8226)?
A: 41%

Q: What about the GI50 (OVCAR-5) of the same compound?
A: 0.0392 µM

Q: What about the TGI (OVCAR-5) of the same compound?
A: > 100 µM

Q: What about the CC50 (OVCAR-5; [11]) of the same compound?
A: > 100 µM

Q: And the growth at 0.1 µM (OVCAR-4)?
A: 88%

Q: And the growth at 1 µM (A549)?
A: 39%

Q: And the TGI (NCI-H322M)?
A: > 100 µM

Q: What about the CC50 (NCI-H322M; [11]) of the same compound?
A: > 100 µM

Q: What about the GI50 (SF-539) of the same compound?
A: 0.335 µM

Q: And the TGI (SF-539)?
A: 2.69 µM

Q: What about the CC50 (SF-539; [11]) of the same compound?
A: > 100 µM

Q: And the GI50 (UO-31 [6])?
A: 14.8 µM

Q: And the TGI (UO-31 [6])?
A: > 100 µM

Q: And the CC50 (UO-31 [6]; [11])?
A: > 100 µM

Q: And the growth at 1 µM (K562 [7])?
A: 22%

Q: What about the growth at 0.1 µM (NCI-H522 [8]) of the same compound?
A: 88%

Q: What about the GI50 (SF-268) of the same compound?
A: 10.1 µM

Q: And the LC50 (concentration killing 50% of cells) (SF-268)?
A: > 100 µM

Q: What about the TGI (SF-268) of the same compound?
A: > 100 µM

Q: And the growth at 100 µM (CCRF-CEM [9])?
A: 8%

Q: What about the growth at 1 µM (HT-29 [10]) of the same compound?
A: 13%

Q: What about the growth at 100 µM (RXF 393) of the same compound?
A: -41%
